# Assay results as given in the EternaBench riboswitch data.
# Test system: MS2 coat protein
# Experiment: apparent Kd, MS2 coat protein; higher = weaker binding; RNA-MaP array; FMN 200 µM where present
# Summary of the method: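 The apparent Kd is the median of filtered binding-curve fits, one per cluster, to green signal normalised to red-channel RNA signal and control-cluster median Fmax. The clusters were on Illumina sequencing chips, and stalled E. coli RNA polymerase had transcribed the designs on them. Titration used SNAP-549-labelled MS2 coat protein from 0.7 or 1.5 nM, doubling to 3 µM, without and then with constant ligand, in 100 mM Tris-HCl pH 7.5, 80 mM KCl, 4 mM MgCl2, BSA, DTT, yeast tRNA and Tween-20.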
# [1] = designed as: OFF switch for flavin mononucleotide, no ligand
# [2] = ligand present: flavin mononucleotide, designed as: OFF switch for flavin mononucleotide
# [3] = designed as: ON switch for flavin mononucleotide, no ligand
# [4] = ligand present: flavin mononucleotide, designed as: ON switch for flavin mononucleotide
Sequence,apparent Kd [1],apparent Kd [2],apparent Kd [3],apparent Kd [4]
CCAUGACAAAGUCAUGGAUUACGAACAUGAGGAUCACCCAUGUAGGAUAUGCUACUCAAAGAGUAGCAGAAGGACAUGUGUCUU,0.0329 µM,0.165 µM,–,–
CCAUGACCGUAAGCGAUUACCACAUGAGGAUCACCCAUGUACAGAAGGCGGACGUCAUUAUGAACCGAGGAUAUGUACCAGGGU,0.0922 µM,0.0121 µM,–,–
CCAUUUCUGUAAGGAUAUAUAAACAUGACGAUACAUGAGGAUCACCCAUGUGUAGAAGGUACAAAUACAUAUAAUGCAAUGUUC,0.0148 µM,0.013 µM,–,–
CCCACGCAUGAGAAGGGACAGGCGUGCAAUUCGACAUGAGGAUCACCCAUGUCAGGAUAUCAGUUAAGGUGGGCAGAACCGAUG,0.0154 µM,0.0573 µM,–,–
CCCACGUCAGGAUAUCCAAAGGUCCGAAAUAACGGUACUUUGGAGAAGGGACAUGAGGAUCACCCAUGUCCUCG,0.0189 µM,0.0288 µM,–,–
CCCACGUGUGCAGGAUAUCCCACGAGCGCAACAUGAGGAUCACCCAUGUACCUGAGUCUCGGAACGGAGAAGGGUACAUGUUAU,–,–,0.432 µM,0.101 µM
CCCUCAACAUGAGGAUCACCCAUGUAGGAUAUCGCUAUUGUAAUCAUGAAACAUGAUUACAAUAGCGAGAAGGACAUAUGACCC,0.0215 µM,0.0996 µM,–,–
CCCUCACAUGAGGAUCACCCAUGUCAGGAUAUCCAGCCCUACUAUAAAGCGUCUGGCGGGAGAAGGGACAGGAU,0.0209 µM,0.0285 µM,–,–
CCCUCACAUGAGGAUCACCCAUGUCCUAGCCCGUCAGGAUAUAGCCCGCAUCCGCUGCGGCUAGAAGGGACAGCUG,–,–,0.19 µM,0.141 µM
CCGAAACCUCAGAAGGACCACAUGAGGAUCACCCAUGUCAAGCAAAACGGUAGGAUAUGAGGGAAAAGUCGAUAUACCCGACAG,–,–,0.00784 µM,0.00393 µM
CCGAAUGUCACAGGAUAUGGUCCGGGCUCGCGACCAGAAGGGUGAUCUCACAUGAGGAUCACCCAUGUGUAGGCGUUAGGCUAC,–,–,0.0363 µM,0.26 µM
CCGAAUUAGUAGGAUAUAGGAGUCGAUAGACACCUAGAAGGACUAACAUGAGGAUCACCCAUGUGUCCUAUCGG,0.0146 µM,0.0315 µM,–,–
CCGACCUUGGCAGGAUAUAGACUCGAAGUUGAUCCCGCCGAUGGAGACAUGAGGAUCACCCAUGUCUAGAAGGGCCAGUCGAAA,0.0143 µM,0.0461 µM,–,–
CCGAGGCGAGGAUAUAUGAAGGACACAACAUUUAGGGUAAGACAUGAGGAUCACCCAUGUAGAAGGCGCGACGC,0.0634 µM,0.0558 µM,–,–
CCGAUGGUAUACUAGGAUAUGGGCGCCCUUACAUGAGGAUCACCCAUGUUAUCACAAAUCCGCGGCCAGAAGGAGUUCAUGGGAG,–,–,0.176 µM,0.134 µM
CCGAUUAGCACAGGAUAUGGGAAUUCGUAGUUUCCAGAAGGGUGAGCCAAUACAUGAGGAUCACCCAUGUGCGGUAGGUCGGGA,–,–,0.0305 µM,0.08 µM
CCGCAAAAGCAGGAUAUCGUAUCGGAUACGAUACGAGAAGGGCUAACAUGAGGAUCACCCAUGUGUCCUAGCGG,0.0169 µM,0.0256 µM,–,–
CCGCAAAAGGAGGAUAUCGUAUCGGAUACGAUACGAGAAGGCUUUACAUGAGGAUCACCCAUGUGUCCUAGCGG,0.0137 µM,0.0192 µM,–,–
CCGCAAAAUGAGGAUAUCGUAUCGGAUACGAUACGAGAAGGCGUAACAUGAGGAUCACCCAUGUGUCCUAGCGG,0.0143 µM,0.0172 µM,–,–

Sequence,apparent Kd [1],apparent Kd [2],apparent Kd [3],apparent Kd [4]
CCGCGGCGUGCAGGAUAUGUUACGAUACCUCGGACAGAAGGGCACAUGAGGAUCACCCAUGUAAUAUAUAUGGAACAUAUAUAG,0.0338 µM,0.0533 µM,–,–
CCGGAAAUAGAGGAUAUAGGAGUCGAUAGACUCCUAGAAGGCUAUACAUGAGGAUCACCCAUGUGUCCUACCGG,0.0174 µM,0.0396 µM,–,–
CCGGAACAUGAGGAUCACCCAUGUGAGGAUAUCGUACGUUCGUCGAUAGACGAUCGUACGAGAAGGCACGCCGG,0.0182 µM,0.0173 µM,–,–
CCGGAAGUAGAGGAUAUCGUAUCGGAUACGAUACGAGAAGGCUAUACAUGAGGAUCACCCAUGUGUCCUACCGG,0.0246 µM,0.0333 µM,–,–
CCGGGCUAGGAGAAGGGCUAGAGUGUGAUAUAUUUGCCCGCGAGCACAUGAGGAUCACCCAUGUAGCAGGAUAUCCAAGCCGAU,0.00733 µM,0.018 µM,–,–
CCGUUACAUGAGGAUCACCCAUGUGAGGAUAUCGGUGUGACUGGCAGCGUGCGGGACUCGAGAAGGCGCUUGGC,0.0485 µM,0.0484 µM,–,–
CCUAAACAUGAGGAUCACCCAUGUGAGGAUAUGAUGCAGCAGUGGUCUACGCUGUGCAUCAGAAGGUACAUGGU,0.0808 µM,0.12 µM,–,–
CCUAAGGAGGCAGGAUAUAGUGUGGUGGCCGGGCUCCCACGGCGAGCGGCACUAGAAGGGUCACUACAUGAGGAUCACCCAUGU,–,–,0.0733 µM,0.03 µM
CCUACCUUCACAGGAUAUGCUAUCCUUUGGGUAGCAGAAGGGUGAUAACAUGAGGAUCACCCAUGUGGUAGGCCCGGUGACGGG,–,–,1.3 µM,0.105 µM
CCUAGACAUGAGGAUCACCCAUGUGAGGAUAUGAUGCGAUCGUCGAAAGACGAUAGCAUCAGAAGGCACAUAUG,0.0344 µM,0.109 µM,–,–
CCUAUGUGAGGAUAUGUCUGGUCUUCUUUUAUUUUUUACAGACAGAAGGCACAUGAGGAUCACCCAUGUCAGAC,0.0232 µM,0.0647 µM,–,–
CCUCAGUCAGGAUAUAUCGCACCCAUGAAGUACAUAGGUUCAUAGAAGGGACAUGAGGAUCACCCAUGUCUAGA,0.022 µM,0.057 µM,–,–
CCUCCACAUGAGGAUCACCCAUGUCAGGAUAUCGUGUGCGCGUUUUCGGUCUUUCGCGCGAGAAGGGACGACUG,0.0273 µM,0.0284 µM,–,–
CCUCCACAUUAGGAUAUCGUCACAGAAAUGUGACGAGAAGGAAUGACAUGAGGAUCACCCAUGUUAUCGUGAUG,0.0212 µM,0.0549 µM,–,–
CCUCUACAUGAGGAUCACCCAUGUGAGGAUAUCUCGGAGCAGCCACUUAAAGCACUCCAGAGAAGGCACGUGUA,0.0153 µM,0.0228 µM,–,–
CCUGGUUGGUAAGGAUAUCCUACACUAUUCUGACCCGUGCAAGCUACAUGAGGAUCACCCAUGUGGGAGAAGGUGCGUCAACGU,0.0128 µM,0.012 µM,–,–
CCUGUCGCAUGAGGAUAUGGUCAGCUUUGCUGACCAGAAGGCAUGUCGAUAGACAUGAGGAUCACCCAUGUAGUAAAGACAGGA,–,–,0.831 µM,0.0573 µM
CCUUUGUCAGGAUAUCAGAACGCGCUCGUAGGGAGCGCGAAUGAGAAGGGACAUGAGGAUCACCCAUGUAAAGA,0.0947 µM,0.492 µM,–,–
CCUUUUGUAUAAGGAUAUGUAACAAGGUAUAGAUUGGUAGGAUUUGUGCUUACAGAAGGUAUACAUGAGGAUCACCCAUGUCGA,0.0231 µM,0.0595 µM,–,–

Sequence,apparent Kd [1],apparent Kd [2],apparent Kd [3],apparent Kd [4]
CGAAGUAGCACAGGAUAUCAUACAUGAGGAUCACCCAUGUCAAGAAACAAAUGAGAAGGGUGCAGGCGGUGUUGGAGCUGUUGC,–,–,0.0994 µM,0.0141 µM
CGACACAUGAGGGUCUCCCAUGACAUGAGGAUCACCCAUGUGCAGGAUAUACGUGUGAUGGUAUAGUAGAAGGGCACUCUAUGC,0.368 µM,0.392 µM,–,–
CGACACCACACAGGAUAUGCUGGACUUUGUCCAGCAGAAGGGUGUAAACAUGAGGAUCACCCAUGUAUGGUGUCGAAAUUUAAU,–,–,0.382 µM,0.0211 µM
CGAGAUACGCUCGACCGAAAGGUACAUGAGGAUCACCCAUGUAGAAGGCGAUCCGCAACUCGGAUUGAGGAUAUAUACUACACA,0.0318 µM,0.0244 µM,–,–
CGAGUGUAAGGAUAUUCGGCGCCAGGGAACAACCUAGCGUAGAAGAAGGUACAUGAGGAUCACCCAUGUGGUUA,0.269 µM,0.0224 µM,–,–
CGAUCGUGUAGAGGAUAUGUUAAACAUGAGGAUCACCCAUGUAAGGUAGAAAUUUUUAUAAACAUACAGAAGGCUACACGAUCG,0.00732 µM,0.00515 µM,–,–
CGAUGUUAUGCAGGAUAUCUCUCUUGAAUGCGGAGAGAAGGGCAUAGGGAGACAUACGCCUUAUUACAUGAGGAUCACCCAUGU,0.00902 µM,0.00792 µM,–,–
CGAUGUUAUGUCAGGAUAUGCGUUGCGAAAGCGAUGCAGAAGGGACAUGAGGAUCACCCAUGUCCUAACCAUCG,0.0123 µM,0.0226 µM,–,–
CGAUUACGAGGAUAUUAUGGCCUCGACAUGAGGAUCACCCAUGUACAAACAUGAAUACCUUGAGAAGGCGUAGAGC,0.0677 µM,0.0673 µM,–,–
CGCAAAGAUGGGUUUAAUGGAGCAUAGGAUAUGCUUGUACAUGAGGAUCACCCAUGUAAUAUUGUGCAGAAGGGUGCAUUUGCG,–,–,0.293 µM,0.0743 µM
CGCAACAUACAGAAGGAGUAAAGGAGAAGUGUACUAGGAUAUGUUAACAUGAGGAUCACCCAUGUCGUUUGGGAUUUUGUUGCG,0.383 µM,0.0993 µM,–,–
CGCAACUCAGAUCUUUUUAACAUGAGGAUCACCCAUGUAUUGAGAAGGAGGAAGAAGAGAGAUUCCUAGGAUAUCAGAGUUGCG,0.0054 µM,0.00614 µM,–,–
CGCAAGUCAGGAUAUUCGACUGGUAAAUCUGUGGAUCAGUAGGAGAAGGGACAUGAGGAUCACCCAUGUUUGUA,0.0295 µM,0.0359 µM,–,–
CGCAAUGAUGGUAGUAAUAGAGCAUAGGAUAUGCUUGUACAUGAGGAUCACCCAUGUUAUAUUUUGCAGAAGGGUGUAAUUGCG,–,–,0.309 µM,0.159 µM
CGCACUAUACAUGAGGAUCACCCAUGUUAAUAUGAGGUAGUCAGAAGGCAUUGUAUGAGAUAUUAUGAGGAUAUGAUUAGUGCG,–,–,0.226 µM,0.0414 µM
CGCACUGAUAGAGGAUAUGUUUAACAUGAGGAUCACCCAUGUGUACAAGUAUCAAUAUUUAUGUAACAGAAGGCUAUUAGUGCG,0.00577 µM,0.00547 µM,–,–
CGCACUUAGCGAGGAUAUGUAAAACAUGAGGAUCACCCAUGUGAUUUAGCUCCAAUUUUAAUGACACAGAAGGCGCUUAGUGCG,0.0222 µM,0.0158 µM,–,–
CGCCGACAUGAGGAUCACCCAUGUCACAACUGGUCAGGAUAUGGUAUGAAAUGGCUAUUGCCAGAAGGGACCUCAG,–,–,0.0409 µM,0.0204 µM
